Results collected from several papers.
Target: Serine/threonine-protein kinase PAK 5 (PAK5, Homo sapiens, UniProt Q9P286)

Cn1c(=O)n(-c2ccc(C(C)(C)C#N)cc2)c2c3cc(-c4cnc5ccccc5c4)ccc3ncc21 — remaining activity (enzyme activity; inhibitor; 10 µM): 90%
Nc1nc(NC2CCCCC2)sc1C(=O)c1ccccc1 — remaining activity (enzyme activity; inhibitor; 10 µM): 103%
CNC(=O)c1cc(Oc2ccc(NC(=O)Nc3ccc(Cl)c(C(F)(F)F)c3)cc2)ccn1 — inhibition (enzyme activity; inhibitor; 10 µM): -21%
Cc1ccc(Nc2nccc(N(C)c3ccc4c(C)n(C)nc4c3)n2)cc1S(N)(=O)=O — remaining signal (cell-free assay; inhibitor; 0.5 µM): 95.4%
FC(F)(F)c1ccc2c(c1)nc(-c1cccnc1)n2C1CC1 — remaining binding (cell-free assay; competition with immobilised ligand; 1 µM): 100%
CC(C)(C)c1nc2c(s1)c1nc(N)ncc1c1ccc(NS(=O)(=O)c3c(F)cccc3F)c(F)c12 — remaining activity (enzyme activity; inhibitor; radiometric; 1 µM): 77%
CC(C)(O)[C@H]1CC[C@H](Nc2ccc3ncc(-c4cccc(C(F)(F)F)c4)n3n2)CC1 — remaining activity (enzyme activity; inhibitor; 1 µM): 98.1%
CCN(CC)c1ccc(C2=NNC(=O)CC2C)cc1[N+](=O)[O-] (centres unmarked) — remaining activity (enzyme activity; inhibitor; 10 µM): 5%
FC(F)(F)Oc1cccc(-c2cnc3ccc(-c4ccncc4)nn23)c1 — activity vs control (enzyme activity; inhibitor; radiometric; 5 µM): 62%
CC/C(=N\NC(=O)NCc1cccc(O)c1)c1ccc(O)c(C)c1O — inhibition (enzyme activity; inhibitor; 0.1 µM): -3.9%
CN1CCN(c2cnc3c(C4CCN(C(=O)c5ccc(OC(F)(F)F)cc5N)CC4)ncnc3c2)CC1 — remaining binding (cell-free assay; competition with immobilised ligand; 1 µM): 100%
COc1cc(/C=C/C(=O)CC(=O)/C=C/c2ccc(O)c(OC)c2)ccc1O — activity vs control (enzyme activity; inhibitor; 1 µM): 108%
Nc1nc(Nc2ccccc2)sc1C(=O)c1c(F)cccc1F — remaining activity (enzyme activity; inhibitor; 10 µM): 66%
COc1cc(Cl)c(C(=O)N[C@@H](CN[C@H]2CC[C@@H](N)CC2)Cc2ccc(C#N)cc2)cc1-c1ccc(CN[C@H](C)c2ccc(C)cc2)o1 — remaining activity (enzyme activity; inhibitor; 1 µM): 103%
Cc1cc(NC(=O)c2cccc3cc(-c4cccc5[nH]nc(N)c45)ccc23)ccc1F — activity vs control (enzyme activity; inhibitor; 0.1 µM): 88%
Cn1nc(C(=O)NCc2ccc(C(=O)O)cc2)cc1-c1ccc2[nH]ccc2c1 — remaining binding (cell-free assay; competition with immobilised ligand; 0.1 µM): 62%
CN(C)c1nccc(-c2cnc3ncccn23)n1 — remaining binding (binding; 1 µM): 78%
Cc1sc(C(=O)NC2COC2)cc1-n1cc(NC(=O)Nc2c(F)cccc2Cl)cn1 — remaining activity (enzyme activity; inhibitor; 10 µM): 103%
COc1cc(Nc2cnc(C#N)c(O[C@H](C)CN(C)C)n2)ncc1-c1cnn(C)c1 — remaining activity (enzyme activity; inhibitor; radiometric; 1 µM): 93%
CCC(=N\O)/C(C)=C/c1ccc(F)cc1 — remaining binding (cell-free assay; competition with immobilised ligand; 1 µM): 100%
O=C1Nc2ccc(Cl)cc2C1=Cc1cc(Cl)c(O)c(Cl)c1 — remaining signal (cell-free assay; 0.5 µM): 91.5%
CCC(=O)N[C@@H]1CC[C@H](C(=O)N(C)c2ccc(-c3nc4ccccc4o3)cc2)C1 — remaining binding (cell-free assay; competition with immobilised ligand; 1 µM): 100%
CCN(CC)CCNC(=O)c1c(C)[nH]c(/C=C2\C(=O)Nc3ccc(F)cc32)c1C — inhibition (enzyme activity; inhibitor; 10 µM): 55%
COc1ccc2cc(OCC3(C(=O)O)CN(C(=O)c4ccc(F)cc4)C3)ccc2c1 — remaining binding (cell-free assay; competition with immobilised ligand; 1 µM): 100%
COc1cc2ncnc(Nc3ccc(Oc4ccccc4)c(C)c3C)c2cc1OC — inhibition (enzyme activity; inhibitor; 1 µM): 3%
CCS(=O)(=O)c1cc2cc(C[C@](O)(CC(C)(C)c3ccc(F)cc3C(N)=O)C(F)(F)F)[nH]c2cn1 — remaining binding (cell-free assay; competition with immobilised ligand; 1 µM): 100%
O=C(Nc1cnn(-c2csc(C(=O)NC3COC3)c2)c1)Nc1ccccc1Cl — remaining activity (enzyme activity; inhibitor; 5 µM): 92.1%
O=C1NC(c2ccccn2)Sc2ccccc21 (centres unmarked) — remaining binding (cell-free assay; competition with immobilised ligand; 1 µM): 94%
O=C1NC(=O)c2cc(Nc3ccc(F)cc3)c(Nc3ccc(F)cc3)cc21 — remaining signal (cell-free assay; 0.5 µM): 96.4%
